Data published in ChEMBL document CHEMBL4396878, “Mechanisms of Specific versus Nonspecific Interactions of Aggregation-Prone Inhibitors and Attenuators” (J Med Chem, 2019).
Calls of active or inactive are those of the source. The rule behind the calls is not given here.

Assays:
[1] = Aggregation property of the compound in NMR buffer assessed as micellar morphology at 200 uM by uranyl acetate staining-based transmission electron microscopic analysis; assay type: physicochemical
[2] = Aggregation property of the compound assessed as shift in peak width by 1H-NMR analysis; assay type: physicochemical
How it was run: (§1)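 Line widths, chemical shifts and peak intensities tracked; CAC taken as the concentration where intensities deviate from linear dependence, or, for line width, the minimal concentration that increases peak width.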

[3] = Aggregation property of the compound assessed as change in chemical shift by 1H-NMR analysis; assay type: physicochemical; how it was run: as §1
[4] = Aggregation property of the compound assessed as change in peak intensity by measuring concentration at which peak intensities deviated from the linear correlation by 1H-NMR analysis; assay type: physicochemical; how it was run: as §1
[5] = Binding affinity to Triton-X 100 assessed as inter-molecular cross relaxation at 100 uM by NOESY spectra analysis
How it was run: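 2D NOESY and ROESY of 100 μM ESI with 0.025% Triton X-100 or 500 μM ESI with 0.05% Triton X-100; 2K × 512 complex points, 12 ppm spectral width centred at 4.7 ppm, intra- and intermolecular cross-peaks mapped.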

[6] = Binding affinity to Triton-X 100 assessed as intra-molecular saturation transfer at 100 uM at 6.61 ppm by STD spectra analysis
How it was run: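 STD NMR, saturation by a train of 40 Gaussian pulses of 50 ms each; selective on-resonance irradiation at the stated ppm (TX at 7.48 ppm), off-resonance at 30 ppm, interleaved and subtracted by phase cycling. 32K points, 16 ppm width centred at 4.7 ppm, 256 scans, 16 dummy scans, 0.1 s recycle delay (~15 min); 3 Hz exponential line broadening.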

[7] = target: T1, Rap guanine nucleotide exchange factor 3 (Homo sapiens) (UniProt O95398); experiment: Binding affinity to human EPAC1 cAMP binding domain (149 to 318 residues) assessed as residue-dependent change in chemical shift at 100 uM using aggregate form of compound by [15N-1H]HSQC spectroscopic analysis
T1 sequence (whole entry): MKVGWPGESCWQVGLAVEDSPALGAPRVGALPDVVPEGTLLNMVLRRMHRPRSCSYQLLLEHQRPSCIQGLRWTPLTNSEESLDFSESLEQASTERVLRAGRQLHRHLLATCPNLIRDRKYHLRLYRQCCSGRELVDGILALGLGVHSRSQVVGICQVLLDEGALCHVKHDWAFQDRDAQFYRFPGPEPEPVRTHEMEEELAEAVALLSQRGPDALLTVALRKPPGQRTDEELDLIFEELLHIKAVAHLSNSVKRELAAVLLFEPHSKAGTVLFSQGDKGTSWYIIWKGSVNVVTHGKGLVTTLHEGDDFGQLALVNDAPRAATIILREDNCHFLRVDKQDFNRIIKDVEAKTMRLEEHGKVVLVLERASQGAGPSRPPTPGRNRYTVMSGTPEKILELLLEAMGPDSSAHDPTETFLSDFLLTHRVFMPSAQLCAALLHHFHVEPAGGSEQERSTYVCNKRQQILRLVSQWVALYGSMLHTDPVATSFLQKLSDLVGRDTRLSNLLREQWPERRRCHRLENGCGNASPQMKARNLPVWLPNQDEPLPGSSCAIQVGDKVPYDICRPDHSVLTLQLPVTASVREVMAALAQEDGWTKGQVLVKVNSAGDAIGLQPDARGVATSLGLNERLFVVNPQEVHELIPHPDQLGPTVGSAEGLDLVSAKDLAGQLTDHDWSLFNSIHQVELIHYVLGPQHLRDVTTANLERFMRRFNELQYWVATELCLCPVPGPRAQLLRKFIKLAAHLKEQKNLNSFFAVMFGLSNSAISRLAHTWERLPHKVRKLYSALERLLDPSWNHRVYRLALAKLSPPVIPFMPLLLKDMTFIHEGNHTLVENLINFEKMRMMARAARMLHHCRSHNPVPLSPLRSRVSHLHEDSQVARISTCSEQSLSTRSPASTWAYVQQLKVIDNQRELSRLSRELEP

[8] = target: T1, Rap guanine nucleotide exchange factor 3 (Homo sapiens); experiment: Binding affinity to human EPAC1 cAMP binding domain (149 to 318 residues) at 400 uM in presence of 0.1% triton X-100 by [15N-1H]HSQC spectroscopic analysis
[9] = target: T2, Albumin (Homo sapiens, UniProt P02768); experiment: Binding affinity to human serum albumin assessed as line broadening at 100 uM by 1D 1H NMR analysis
T2 sequence (P02768 whole entry): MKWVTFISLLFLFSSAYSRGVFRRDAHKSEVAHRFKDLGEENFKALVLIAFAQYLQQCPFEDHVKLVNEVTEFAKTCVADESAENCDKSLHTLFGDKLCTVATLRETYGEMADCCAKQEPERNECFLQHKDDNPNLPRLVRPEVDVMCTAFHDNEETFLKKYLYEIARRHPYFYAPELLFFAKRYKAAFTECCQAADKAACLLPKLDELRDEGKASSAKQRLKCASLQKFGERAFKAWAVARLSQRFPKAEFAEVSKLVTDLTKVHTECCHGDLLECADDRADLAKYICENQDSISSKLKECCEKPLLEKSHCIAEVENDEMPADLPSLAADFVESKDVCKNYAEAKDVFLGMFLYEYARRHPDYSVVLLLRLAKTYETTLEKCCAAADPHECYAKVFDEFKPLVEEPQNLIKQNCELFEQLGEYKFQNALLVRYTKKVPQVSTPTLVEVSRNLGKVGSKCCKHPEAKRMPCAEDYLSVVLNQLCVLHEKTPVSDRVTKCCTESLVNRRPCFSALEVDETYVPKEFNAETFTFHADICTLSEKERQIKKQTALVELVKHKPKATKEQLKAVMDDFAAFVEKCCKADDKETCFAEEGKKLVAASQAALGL

[10] = target: T2, Albumin; experiment: Displacement of [13C]oleic acid from human serum albumin by CH-HSQC spectra analysis
How it was run: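 Fatty-acid-free recombinant HSA at 250 μM in sodium phosphate buffer (20 mM NaPO4, pH 7.6, 50 mM NaCl, D2O), 37 °C for 30 min. 13C-oleic acid (100 mM stock in DMSO-d6, warmed to 50 °C for 10 min) added to 1.5 mM, then 2 h at 37 °C. CH-HSQC at 298 K; loss of site-specific cross-peaks A–H scored.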

[11] = target: T2, Albumin; experiment: Displacement of dansylated phenylalanine from human serum albumin by fluorescence assay; settings: read-out: Kd(app)
How it was run: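 Competition of ligand against 100 μM dansyl-phenylalanine (binds Sudlow sites 1 and 2) bound to 2.5 μM HSA. Excitation 370 nm, emission 480 nm. Fractional saturation modelled with two sites, free HSA assumed negligible; least-squares fit with no further ESI sites, giving maximum apparent dissociation constants.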

[12] = target: T2, Albumin; experiment: Displacement of ANS from human serum albumin up to 50 uM by fluorescence assay
How it was run: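 Fluorescence competition: 2.5 μM HSA with 5 or 100 μM ANS, ligand added over a concentration range. Excitation 360 nm; emission read at 460 and 480 nm to check for blue shift. Signal normalized between ANS alone (minimum) and HSA:ANS (maximum).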

[13] = target: T2, Albumin; experiment: Binding affinity to human serum albumin assessed as inhibition of compound aggregation at 250 uM by surface plasmon resonance analysis
How it was run: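 SPR on a nonfunctionalized gold nanoparticle sensor; samples in NMR buffer with DMSO at 1.25%, injected at 33 μL/min alongside matched DMSO controls (with HSA where present, 25 μM), in duplicate. Surface regenerated only after HSA-containing injections.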

[14] = target: T2, Albumin; experiment: Binding affinity to human serum albumin assessed as inhibition of compound aggregation at 500 uM by surface plasmon resonance analysis
[15] = target: T2, Albumin; experiment: Binding affinity to human serum albumin assessed as inhibition of compound aggregation at 200 to 500 uM by dynamic light scattering analysis
How it was run: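 Dynamic light scattering in NMR buffer, samples filtered through 0.22 μm and centrifuged 5 min at 13 500 rpm before measurement. Autocorrelation accumulated 150 s at a 173° scattering angle, in replicates of 3–5, with water viscosity used in analysis; intensity or volume size distributions reported.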

[16] = target: T1, Rap guanine nucleotide exchange factor 3 (Homo sapiens); experiment: Binding affinity to human EPAC1 cAMP binding domain (149 to 318 residues) assessed as increase in peak intensity in presence of human serum albumin by [15N-1H]HSQC spectroscopic analysis relative to control

Activity [1]: Active
Activity [2]: Not Active
Activity [3]: Not Active
Activity [4]: 150 µM
Activity [6]: Active
Activity [7]: Active
Activity [8]: Active
Activity [9]: Active
Activity [10]: Active
Kd [11]: 0.099 µM
Activity [12]: Active
inhibition (INH) [13]: Active
inhibition (INH) [14]: Not Active
inhibition (INH) [15]: Active
Activity [16]: 30 to 40%
SMILES: CC(C)(C)c1cc(C(=O)/C(C#N)=N/Nc2cccc(Cl)c2)no1
Activity [5]: Active
